What was measured:
Progesterone receptor = target: T1, Progesterone receptor (Homo sapiens, UniProt P06401); assay: Displacement of [3H]R5020 from human PR in human T47D cells by whole cell assay; assay type: cell-based
T1 sequence (P06401 whole entry): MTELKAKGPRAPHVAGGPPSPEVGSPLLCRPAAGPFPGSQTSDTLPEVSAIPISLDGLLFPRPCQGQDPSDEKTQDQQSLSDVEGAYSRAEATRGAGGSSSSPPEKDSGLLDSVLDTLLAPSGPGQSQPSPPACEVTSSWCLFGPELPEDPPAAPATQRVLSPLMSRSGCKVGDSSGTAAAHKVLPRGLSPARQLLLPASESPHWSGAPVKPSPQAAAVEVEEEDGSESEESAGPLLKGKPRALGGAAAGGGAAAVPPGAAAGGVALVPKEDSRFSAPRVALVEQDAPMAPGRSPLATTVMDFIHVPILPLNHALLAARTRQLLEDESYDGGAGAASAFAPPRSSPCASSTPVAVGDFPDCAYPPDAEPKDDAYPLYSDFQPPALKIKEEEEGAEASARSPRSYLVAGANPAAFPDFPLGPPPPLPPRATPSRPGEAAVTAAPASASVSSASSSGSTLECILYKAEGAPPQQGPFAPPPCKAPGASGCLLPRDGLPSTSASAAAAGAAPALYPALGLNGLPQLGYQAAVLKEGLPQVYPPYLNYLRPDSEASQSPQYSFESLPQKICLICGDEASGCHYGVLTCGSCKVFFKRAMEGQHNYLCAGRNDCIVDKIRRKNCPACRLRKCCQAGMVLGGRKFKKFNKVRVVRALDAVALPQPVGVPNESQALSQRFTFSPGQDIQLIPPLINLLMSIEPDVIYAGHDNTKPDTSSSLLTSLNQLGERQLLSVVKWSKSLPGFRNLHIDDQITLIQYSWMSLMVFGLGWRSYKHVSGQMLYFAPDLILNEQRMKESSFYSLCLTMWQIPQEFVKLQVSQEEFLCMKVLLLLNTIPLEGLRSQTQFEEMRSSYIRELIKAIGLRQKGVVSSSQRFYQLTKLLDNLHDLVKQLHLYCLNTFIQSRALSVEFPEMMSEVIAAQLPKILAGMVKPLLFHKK

[1] = Oral bioavailability in Sprague-Dawley rat at 5 mg/kg; assay type: ADME, organism-based; conditions: in vivo
In short: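 Female Sprague–Dawley rats dosed as 1-in-4 cassette or discrete studies. iv in DMSO/PEG200 20:80; po in aqueous 2% Tween 80/0.5% methyl cellulose. Parameters reported: C0, Cmax, t1/2, plasma clearance, Vss, AUC0-inf and %F.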

SMILES: Cn1c(C#N)ccc1-c1cc(F)c2c(c1)C(C)(C)C(=O)N2
- IC50 (Progesterone receptor): 4.1 nM
- bioavailability [1]: 31%
